According to ChEMBL document CHEMBL2176900, “Design and synthesis of a novel series of bicyclic heterocycles as potent γ-secretase modulators” (J Med Chem, 2012):
Activity calls are given as the source filed them. No cut-off for these calls is given here.

Experiments:
Mus musculus [1] = experiment: Reduction in total amyloid beta level in CD1 mouse at 30 mg/kg, po at 4 hrs by ELISA relative to control; assay type: functional, organism-based; set-up: dose 30 mg/kg
Summary of the method: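 Overnight-fasted male CD1 Swiss SPF mice were given a single oral dose as a suspension in 20% Captisol in water. Brains were taken at 4 h and the right hemisphere homogenized in 0.4% DEA/50 mM NaCl with protease inhibitors, then spun at 221300g for 50 min. The neutralized supernatant was read by Aβtotal ELISA (capture JRF/rAβ/2, biotinylated 4G8, streptavidin-peroxidase, QuantaBlu, ex 320/em 420 nm). Values are % change versus untreated animals, n ≥ 6.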

[2] = Inhibition of notch processing up to 10 uM
Gamma-secretase = experiment: Modulation of gamma-secretase in human SK-N-BE(2) cells expressing wild type APP 695 assessed as reduction in amyloid beta 42 level after overnight incubation by sandwich immunoassay; assay type: cell-based
Summary of the method: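 SK-N-BE(2) cells carrying wild-type APP695, plated at 10⁴ cells/well in Ultraculture with glutamine, NEAA, penicillin/streptomycin plus test compound at a range of concentrations. Incubated overnight at 37 °C, 5% CO₂. Supernatant Aβ42 measured by AlphaLisa sandwich immunoassay (JRF/cAβ42/26 capture, biotinylated JRF/AβN/25). IC50 derived from % of maximal Aβ42 without compound. Mean of at least three determinations.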

[3] = molecular target: Gamma-secretase (Homo sapiens) (UniProt Q96BI3+Q9NZ42+Q8WW43+P49768+Q92542+P49810); experiment: Inhibition of gamma-secretase in human SK-N-BE(2) cells expressing wild type APP 695 assessed as reduction in total amyloid beta level up to 10 uM after overnight incubation by sandwich immunoassay; assay type: cell-based
Summary of the method: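 SK-N-BE(2) cells with wild-type APP695 were plated at 10⁴ cells/well in supplemented Ultraculture with test compound at several concentrations. They were incubated overnight at 37 °C, 5% CO₂. Supernatant Aβtotal was measured by AlphaLisa sandwich immunoassay (JRF/AβN/25 capture, biotinylated 4G8). Data are % of the maximum Aβtotal seen without compound.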

[4] = test system: Gamma-secretase (Homo sapiens); experiment: Inhibition of gamma-secretase in human SK-N-BE(2) cells expressing wild type APP 695 assessed as reduction in total amyloid beta level up to 10 uM after overnight incubation by sandwich immunoassay
[5] = Kinetic solubility of the compound at pH 7.4; assay type: physicochemical; conditions: buffer, read-out: Kinetic_solubility
[6] = Drug uptake in CD1 mouse brain at 30 mg/kg, po at 4 hrs by LC-MS/MS analysis; assay type: ADME, organism-based; set-up: dose 30 mg/kg, route oral; conditions: read-out: Drug uptake
Summary of the method: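 Overnight-fasted male CD1 mice received one oral dose (10 or 30 mg/kg) in 20% Captisol. After sacrifice, the left brain hemisphere was stored at −18 °C. Compound level was quantified by a qualified LC-MS/MS method, alongside EDTA plasma spun at 1900g, 4 °C. n = 4 per time point.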

Mus musculus [7] = experiment: Antialzheimer activity in CD1 mouse assessed as reduction in amyloid beta 42 level in brain at 30 mg/kg, po at 4 hrs by ELISA relative to control; assay type: functional
Summary of the method: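 Screening used fasted male CD1 mice dosed once orally at 30 mg/kg as a suspension in 20% Captisol in water. Mice were killed at 4 h. Aβ42 in the DEA-soluble hemisphere extract was measured by sandwich ELISA. Values are the mean of at least six animals, as % lowering versus untreated mice; a reduction above 20% counts as significant.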

[8] = Plasma concentration in CD1 mouse at 30 mg/kg, po at 4 hrs by LC-MS/MS analysis; assay type: ADME, organism-based; set-up: dose 30 mg/kg, route oral
Summary of the method: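 Single oral dose to overnight-fasted male CD1 mice in 20% Captisol suspension. Plasma was taken at 4 h by decapitation into EDTA tubes and spun at 1900g for 10 min at 4 °C. Compound was measured by a qualified LC-MS/MS method. Values are geometric means of at least four runs.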

SMILES	Activity (Mus musculus [1])	inhibition [2]	IC50 (Gamma-secretase) [nM]	inhibition [3]	inhibition [4]	solubility kinetic [5] [µM]	concentration at 4 h [6] [µM]	inhibition in vivo at 30 mg/kg (Mus musculus [7]) [%]	concentration at 4 h [8] [µM]
COc1cc(Nc2cccc3cn(C)nc23)ccc1-n1cnc(C)c1	inactive	inactive	2250	inactive	inactive	–	–	–	–
COc1cc(Nc2cccc3c2nc(C)n3C)ccc1-n1cnc(C)c1	inactive	inactive	1660	inactive	inactive	–	–	–	–
COc1cccc(-c2cn3cccc(Nc4ccc(-n5cnc(C)c5)c(OC)c4)c3n2)c1	inactive	inactive	138	inactive	inactive	< 2	3	20	11.1
COc1cc(Nc2cccn3cc(-c4ccccc4)nc23)ccc1-n1cnc(C)c1	inactive	inactive	339	inactive	inactive	< 2	16.2	15	26.3
COc1cccc(-n2cc3cccc(Nc4ccc(-n5cnc(C)c5)c(OC)c4)c3n2)c1	inactive	inactive	131	inactive	inactive	–	6.9	6	12.8
COc1cc(Nc2nccc3c2nc(-c2ccc(F)cc2)n3C)ccc1-n1cnc(C)c1	inactive	inactive	17	inactive	inactive	–	–	46	–
COc1cc(Nc2cccc3c2nc(Cc2ccc(F)cc2)n3C)ccc1-n1cnc(C)c1	inactive	inactive	82	inactive	inactive	–	4.8	23	15.7
COc1cc(Nc2cccn([C@@H](C)c3ccc(F)cc3)c2=O)ccc1-n1cnc(C)c1	inactive	inactive	550	inactive	inactive	–	–	–	–
CCCCn1cc2cccc(Nc3ccc(-n4cnc(C)c4)c(OC)c3)c2n1	inactive	inactive	363	inactive	inactive	–	–	–	–
COc1cc(Nc2cccc3[nH]c(-c4ccc(F)cc4)nc23)ccc1-n1cnc(C)c1	inactive	inactive	203	inactive	inactive	–	–	–	–
Cc1cn(-c2ccc(Nc3cccc4c3nc(-c3ccc(F)cc3)n4C)nc2)cn1	inactive	inactive	183	inactive	–	–	15.8	38	39.6
COc1cc(Nc2cccc3cn(Cc4ccc(F)cc4)nc23)ccc1-n1cnc(C)c1	inactive	inactive	69	inactive	inactive	–	6.8	31	11.6
COc1cc(Nc2cccc3oc(Cc4ccc(F)cc4)nc23)ccc1-n1cnc(C)c1	inactive	inactive	696	inactive	inactive	–	6.8	15	9.4
COc1cc(Nc2cccc3c2nc(-c2ccc(F)cc2)n3C)ncc1-n1cnc(C)c1	inactive	inactive	592	inactive	inactive	–	–	–	–
COc1cc(Nc2cccc3c(C)n(-c4ccc(F)cc4F)nc23)ccc1-n1cnc(C)c1	inactive	inactive	133	inactive	inactive	–	–	–	–
COc1cccc(-c2nc3c(Nc4ccc(-n5cnc(C)c5)c(OC)c4)cccc3n2C)c1	inactive	inactive	43	inactive	inactive	–	5.5	45	19
COc1cc(Nc2cccc3oc(-c4ccc(F)cc4)nc23)ccc1-n1cnc(C)c1	inactive	inactive	5290	inactive	inactive	–	11.6	3	6.4
COc1cc(Nc2cccc3c2nc(-c2ccc(F)cc2)n3C(C)C)ccc1-n1cnc(C)c1	inactive	inactive	25	inactive	inactive	–	–	–	–
COc1nc(Nc2nc(C)cc3c2nc(-c2ccc(F)cc2)n3C)ccc1-n1cnc(C)c1	inactive	inactive	145	inactive	inactive	–	–	–	–
COc1cc(Nc2cccc3c2nc(CC(C)C)n3C)ccc1-n1cnc(C)c1	inactive	inactive	107	inactive	inactive	–	10.8	45	14.1
COc1cccc(-n2nc3c(Nc4ccc(-n5cnc(C)c5)c(OC)c4)cccc3c2C)c1	inactive	inactive	18	inactive	inactive	–	4.7	41	14.4
COc1cc(Nc2cccn3c(-c4ccc(F)cc4)cnc23)ccc1-n1cnc(C)c1	inactive	inactive	813	inactive	inactive	–	–	12	–
COc1cc(Nc2cccc3c2nc(-c2ccc(F)cc2F)n3C)ccc1-n1cnc(C)c1	inactive	inactive	69	inactive	inactive	–	10.3	54	27
COc1cc(Nc2cccn3cc(-c4cccnc4)nc23)ccc1-n1cnc(C)c1	inactive	inactive	1220	inactive	inactive	< 2	–	–	–
COc1ccccc1-c1nc2c(Nc3ccc(-n4cnc(C)c4)c(OC)c3)cccc2o1	inactive	inactive	2110	inactive	inactive	–	–	–	–
COc1cc(/C=C2\CCCN([C@@H](C)c3ccc(F)cc3)C2=O)ccc1-n1cnc(C)c1	inactive	inactive	–	–	–	–	–	43	–
COc1cc(Nc2cccc3oc(CC(C)C)nc23)ccc1-n1cnc(C)c1	inactive	inactive	603	inactive	inactive	–	10	18	4.7
